In assay [1] the test system is Cryptococcus neoformans. Nature of the assay: In vitro antifungal activity against Cryptococcus neoformans ATCC 32264.
The subject of assay [2] is Candida albicans. Nature of the assay: In vitro antifungal activity against Candida albicans B311. Type of assay: functional. In short, it runs like this:
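Cells grown 24 h at 37 °C in Sabouraud dextrose broth, centrifuged, washed and resuspended in 0.9% saline at 10^6 CFU/mL (hemacytometer). MIC by 2-fold serial dilution in yeast nitrogen broth with a 10 μL loop inoculum. Incubation at 37 °C, read at 24 and 48 h. MIC is the lowest inhibitory concentration. Amphotericin B is the control. Replicate evaluations.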

Assay [3] concerns Aspergillus fumigatus. Nature of the assay: In vitro antifungal activity against Aspergillus fumigatus ATCC 26934. The class given is functional. Summed up: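 Inoculum is a surface-growth suspension from agar slants in sterile water. Compounds active in the agar-well diffusion screen (1 mg/mL, zone >4 mm) are tested by 2-fold serial dilution in Sabouraud dextrose broth. 10 μL loop inoculum, 30 °C, read at 48 and 72 h. MIC is the lowest growth-inhibiting concentration. Amphotericin B is the control. Replicate evaluations.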

For assay [4], the system named is Mycobacterium intracellulare. Nature of the assay: In vitro anti-mycobacterial activity against Mycobacterium intracellular ATCC 23068. Type of assay: functional. Summed up: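 Organism grown on Lowenstein-Jensen medium for 48 h at 37 °C. Active compounds from the agar-well screen (1 mg/mL, zone >4 mm) go to 2-fold serial broth dilution in Mueller-Hinton broth. 10 μL loop inoculum per tube, 37 °C for 72 h. MIC is the lowest concentration inhibiting growth. Rifampin is the positive control. Replicate evaluations.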

This is an account of results in ChEMBL document CHEMBL1125339, “Copyrine alkaloids: synthesis, spectroscopic characterization, and antimycotic/antimycobacterial activity of A- and B-ring-functionalized sampangines” (1992).

≈ marks a conversion by molar mass, not a printed value.

With `[N-]=[N+]=Nc1cnc2c3c(nccc13)-c1ccccc1C2=O`, the results for the MIC in assay [1] and in assay [2] were 6.25 µg/mL (≈ 22.9 µM) and 25 µg/mL (≈ 91.5 µM), respectively.

Turning to `COc1cnc2c3c(nccc13)C(=O)c1ccccc1-2`, the MIC in assay [1] was determined as 0.78 µg/mL (≈ 2.97 µM); in assay [3], 0.78 µg/mL (≈ 2.97 µM); in assay [2], 1.56 µg/mL (≈ 5.95 µM); in assay [4], 1.56 µg/mL (≈ 5.95 µM).

With `CO[C@H]1/C=C/O[C@@]2(C)Oc3c(C)c(O)c4c(O)c(c(/C=N/N5CCN(C)CC5)c(O)c4c3C2=O)NC(=O)/C(C)=C\C=C\[C@H](C)[C@H](O)[C@@H](C)[C@@H](O)[C@@H](C)[C@H](OC(C)=O)[C@@H]1C` [RIFAMPIN], it took 0.78 µg/mL (≈ 0.948 µM) to inhibit growth in assay [4] (MIC).

Consider `O=C1c2ccccc2-c2nccc3c2c1nc1ccccc13` [BENZOSAMPANGINE], for which the MIC in assay [1] worked out at 1.56 µg/mL (≈ 5.53 µM); in assay [3] it was 0.39 µg/mL (≈ 1.38 µM); in assay [2] it was 0.39 µg/mL (≈ 1.38 µM); in assay [4], 0.39 µg/mL (≈ 1.38 µM).

For the compound `O=C1c2ccccc2-c2nccc3ccnc1c23` [SAMPANGINE], the MIC in assay [1] was 0.78 µg/mL (≈ 3.36 µM); in assay [3] it was 1.56 µg/mL (≈ 6.72 µM); in assay [2], 1.56 µg/mL (≈ 6.72 µM); in assay [4] it was 0.78 µg/mL (≈ 3.36 µM).

Take `Cc1cnc2c3c(nccc13)C(=O)c1ccccc1-2`: the MIC came out at 0.39 µg/mL (≈ 1.58 µM) in assay [1], 0.78 µg/mL (≈ 3.17 µM) in assay [3], 0.39 µg/mL (≈ 1.58 µM) in assay [2] and 0.39 µg/mL (≈ 1.58 µM) in assay [4].

`CCOc1nc2c3c(nccc3c1Br)-c1ccccc1C2=O`: the MIC in assay [1] and in assay [4] was 25 µg/mL (≈ 70.4 µM) each time.

Consider `CCc1ccnc2c1C(=O)c1ccccc1C2=O`, for which the MIC turned out to be 3.12 µg/mL (≈ 13.2 µM) in assay [1], 100 µg/mL (≈ 421 µM) in assay [2] and 12.5 µg/mL (≈ 52.7 µM) in assay [4].

`Cc1c2c(nc3ccccc13)C(=O)c1ccccc1C2=O`: the MIC was found to be 25 µg/mL (≈ 91.5 µM) in assay [1], 25 µg/mL (≈ 91.5 µM) in assay [2] and 1.56 µg/mL (≈ 5.71 µM) in assay [4].

Regarding `Nc1cnc2c3c(nccc13)-c1ccccc1C2=O`, the minimal inhibitory concentration (MIC) in assay [1] was 25 µg/mL (≈ 101 µM); in assay [2], 100 µg/mL (≈ 404 µM).

In the case of `Cc1ccnc2c1C(=O)c1ccccc1C2=O` [CLEISTOPHOLINE], the MIC in assay [1] worked out at 1.56 µg/mL (≈ 6.99 µM); in assay [3], 100 µg/mL (≈ 448 µM); in assay [2], 12.5 µg/mL (≈ 56 µM); in assay [4] it was 12.5 µg/mL (≈ 56 µM).

As to `O=C1c2ccccc2-c2nccc3c(Cl)cnc1c23`, the results for the MIC in assay [1], in assay [2] and in assay [4] were 0.1 µg/mL (≈ 0.375 µM), 0.39 µg/mL (≈ 1.46 µM) and 3.12 µg/mL (≈ 11.7 µM), respectively.

With `COc1cnc2c3c(nccc13)-c1ccccc1C2=O`, the figures for the MIC in assay [1], in assay [2] and in assay [4] were 1.56 µg/mL (≈ 5.95 µM), 3.12 µg/mL (≈ 11.9 µM) and 3.12 µg/mL (≈ 11.9 µM), respectively.

For the compound `C[C@@H]1[C@H](O)[C@@H](C)/C=C/C=C/C=C/C=C/C=C/C=C/C=C/[C@H](O[C@@H]2O[C@H](C)[C@@H](O)[C@H](N)[C@@H]2O)C[C@@H]2O[C@](O)(C[C@@H](O)C[C@@H](O)[C@H](O)CC[C@@H](O)C[C@@H](O)CC(=O)O[C@H]1C)C[C@H](O)[C@H]2C(=O)O` [AMPHOTERICIN B], the MIC stood at 0.39 µg/mL (≈ 0.422 µM) in assay [1], 0.39 µg/mL (≈ 0.422 µM) in assay [3] and 0.78 µg/mL (≈ 0.844 µM) in assay [2].

On to `O=C1c2ccccc2-c2nccc3c(Br)cnc1c23`, for which the MIC in assay [1] is 0.1 µg/mL (≈ 0.321 µM); in assay [3] it was 50 µg/mL (≈ 161 µM); in assay [2], 3.12 µg/mL (≈ 10 µM); in assay [4], 3.12 µg/mL (≈ 10 µM).
